Experimental data from ChEMBL document CHEMBL3808334, “Synthesis and in vitro evaluation of novel triazine analogues as anticancer agents and their interaction studies with bovine serum albumin” (Eur J Med Chem, 2016).

Experiments:
Assay type in all cases: functional
Malme-3M = assay: Growth inhibition of human MALME-3M cells assessed as cell growth at 10 uM incubated for 48 hrs by sulforhodamine B assay; conditions: read-out: Activity
A498 = assay: Growth inhibition of human A498 cells incubated for 48 hrs by sulforhodamine B assay; conditions: A498, 48 h
Method in brief: (§1)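 Five-dose assay: five concentrations from 10-fold or ½-log serial dilutions. Cells are plated at 5,000–40,000 per well according to doubling time, grown 24 h, then exposed 48 h at 37 °C, 5% CO₂. Fixed with cold 50% TCA (final addition) for 60 min at 4 °C and stained with 0.4% SRB in 1% acetic acid. Bound dye is solubilized in 10 mM Tris base and read at 515 nm. GI₅₀ is where [(Ti−Tz)/(C−Tz)]×100 = 50, with a time-zero plate as Tz.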

[1] = Growth inhibition of human COLO205 cells incubated for 48 hrs by sulforhodamine B assay; conditions: COLO 205, 48 h
Method in brief: (§2)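 Cells seeded at 5,000–40,000/well according to doubling time and preincubated 24 h at 37 °C, 5% CO2. Time-zero plates were TCA-fixed. DMSO concentrate was diluted in medium with 50 µg/ml gentamicin to give five concentrations (10-fold or ½ log steps), then exposed 48 h. Cells were TCA-fixed, stained with 0.4% SRB and read at 515 nm. Percent growth was taken against time-zero and control; GI50, TGI and LC50 derived.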

EKVX [2] = assay: Growth inhibition of human EKVX cells assessed as cell growth at 10^-5 M incubated for 48 hrs by sulforhodamine B assay; conditions: read-out: Activity; method in brief: as §2
HT-29 [3] = assay: Growth inhibition of human HT-29 cells assessed as cell growth at 10^-8 M incubated for 48 hrs by sulforhodamine B assay; conditions: HT-29, 48 h, read-out: Activity
[4] = Growth inhibition of human RPMI8226 cells assessed as cell growth at 10^-4 M incubated for 48 hrs by sulforhodamine B assay; conditions: RPMI-8226, 48 h, read-out: Activity
NCI-H23 = assay: Growth inhibition of human NCI-H23 cells incubated for 48 hrs by sulforhodamine B assay; conditions: NCI-H23, 48 h
Method in brief: (§3)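 Cells were plated at 5,000–40,000 per well according to doubling time and preincubated 24 h at 37 °C in 5% CO2; time-zero plates were then TCA-fixed. Five concentrations (10-fold or ½-log dilutions, DMSO stock) were incubated 48 h. Cells were TCA-fixed, stained with 0.4% SRB and read at 515 nm. GI50 was taken where [(Ti−Tz)/(C−Tz)]×100 = 50.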

NCI-H226 = assay: Growth inhibition of human NCI-H226 cells assessed as cell growth at 10^-4 M incubated for 48 hrs by sulforhodamine B assay; conditions: NCI-H226, 48 h, read-out: Activity
[5] = Growth inhibition of human RXF393 cells assessed as cell growth at 10^-6 M incubated for 48 hrs by sulforhodamine B assay; conditions: RXF 393, 48 h, read-out: Activity
CCRF-CEM = assay: Growth inhibition of human CCRF-CEM cells assessed as cell growth at 10^-4 M incubated for 48 hrs by sulforhodamine B assay; conditions: read-out: Activity
Method in brief: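 Leukemia line in the five-dose format: five concentrations from 10-fold or ½-log serial dilutions. Plated at 5,000–40,000 cells per well, preincubated 24 h, then compound added for 48 h at 37 °C, 5% CO₂. Sulforhodamine B absorbance read at 515 nm. Growth is computed against time-zero (Tz) and control (C) readings; GI₅₀ is where [(Ti−Tz)/(C−Tz)]×100 = 50.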

HT-29 [6] = assay: Growth inhibition of human HT-29 cells incubated for 48 hrs by sulforhodamine B assay; conditions: HT-29, 48 h; method in brief: as §3
HT-29 [7] = assay: Growth inhibition of human HT-29 cells assessed as cell growth at 10^-4 M incubated for 48 hrs by sulforhodamine B assay; conditions: HT-29, 48 h, read-out: Activity
ACHN [8] = assay: Growth inhibition of human ACHN cells assessed as cell growth at 10^-5 M incubated for 48 hrs by sulforhodamine B assay; conditions: read-out: Activity; method in brief: as §1
ACHN [9] = assay: Growth inhibition of human ACHN cells assessed as cell growth at 10^-4 M incubated for 48 hrs by sulforhodamine B assay; conditions: read-out: Activity; method in brief: as §1
MCF7 = assay: Growth inhibition of human MCF7 cells assessed as cell growth at 10^-7 M incubated for 48 hrs by sulforhodamine B assay; conditions: MCF7, 48 h, read-out: Activity
[10] = Growth inhibition of human HCC2998 cells assessed as cell growth at 10 uM incubated for 48 hrs by sulforhodamine B assay; conditions: HCC 2998, 48 h, read-out: Activity
Method in brief: (§4)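 Primary screen at one dose (10 µM) across 60 human cancer cell lines. Readout was growth percent relative to untreated control and time-zero.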

U-251 = assay: Growth inhibition of human U251 cells assessed as cell growth at 10^-6 M incubated for 48 hrs by sulforhodamine B assay; conditions: U-251, 48 h, read-out: Activity
[11] = Growth inhibition of human SW620 cells assessed as cell growth at 10^-4 M incubated for 48 hrs by sulforhodamine B assay; conditions: SW-620, 48 h, read-out: Activity
[12] = Growth inhibition of human HOP92 cells assessed as cell growth at 10^-4 M incubated for 48 hrs by sulforhodamine B assay; conditions: HOP-92, 48 h, read-out: Activity
KM12 = assay: Growth inhibition of human KM12 cells assessed as cell growth at 10^-4 M incubated for 48 hrs by sulforhodamine B assay; conditions: KM12, 48 h, read-out: Activity
[13] = Growth inhibition of human BT549 cells assessed as cell growth at 10^-7 M incubated for 48 hrs by sulforhodamine B assay; conditions: BT-549, 48 h, read-out: Activity; method in brief: as §1
EKVX [14] = assay: Growth inhibition of human EKVX cells assessed as cell growth at 10^-6 M incubated for 48 hrs by sulforhodamine B assay; conditions: read-out: Activity; method in brief: as §2
SK-MEL-28 = assay: Growth inhibition of human SK-MEL-28 cells incubated for 48 hrs by sulforhodamine B assay; conditions: SK-MEL-28, 48 h; method in brief: as §3
[15] = Growth inhibition of human COLO205 cells assessed as cell growth at 10 uM incubated for 48 hrs by sulforhodamine B assay; conditions: COLO 205, 48 h, read-out: Activity; method in brief: as §4
[16] = read-out: LC50 (the source's name)
[17] = read-out: pLC50 (the source's name) (converted)

SMILES: c1ccc(-c2nc(Nc3ccc(-c4nc5ccccc5[nH]4)cc3)nc(N3CCOCC3)n2)cc1
- growth at 10 µM (Malme-3M): -77.3%
- GI50 (A498; read-out: GI50): 1090 nM
- CC50 (A498; [16]): 6.31 µM
- TGI (A498; read-out: TGI): 2.62 µM
- GI50 (A498; read-out: pGI50 (converted)): 1100 nM
- CC50 (A498; [17]): 6.31 µM
- TGI (A498; read-out: pTGI (converted)): 2.63 µM
- GI50 ([1]; read-out: GI50): 1410 nM
- LC50 ([1]; read-out: LC50): 6.92 µM
- TGI ([1]; read-out: TGI): 3.13 µM
- GI50 ([1]; read-out: pGI50 (converted)): 1410 nM
- LC50 ([1]; read-out: pLC50 (converted)): 6.92 µM
- TGI ([1]; read-out: pTGI (converted)): 3.16 µM
- growth at 10 µM (EKVX [2]): -70%
- growth at 0.01 µM (HT-29 [3]): 105%
- growth at 100 µM [4]: -37%
- GI50 (NCI-H23; read-out: GI50): 2070 nM
- CC50 (NCI-H23; [16]): 68.7 µM
- TGI (NCI-H23; read-out: TGI): 4.78 µM
- GI50 (NCI-H23; read-out: pGI50 (converted)): 2090 nM
- CC50 (NCI-H23; [17]): 69.2 µM
- TGI (NCI-H23; read-out: pTGI (converted)): 4.79 µM
- growth at 100 µM (NCI-H226): -59%
- growth at 1 µM [5]: 30%
- growth at 100 µM (CCRF-CEM): -36%
- GI50 (HT-29 [6]; read-out: GI50): 645 nM
- CC50 (HT-29 [6]; [16]): 6.45 µM
- TGI (HT-29 [6]; read-out: TGI): 2.19 µM
- GI50 (HT-29 [6]; read-out: pGI50 (converted)): 646 nM
- CC50 (HT-29 [6]; [17]): 6.46 µM
- TGI (HT-29 [6]; read-out: pTGI (converted)): 2.19 µM
- growth at 100 µM (HT-29 [7]): -76%
- growth at 10 µM (ACHN [8]): -82%
- growth at 100 µM (ACHN [9]): -70%
- growth at 0.1 µM (MCF7): 92%
- growth at 10 µM [10]: -80.7%
- growth at 1 µM (U-251): 28%
- growth at 100 µM [11]: -84%
- growth at 100 µM [12]: -85%
- growth at 100 µM (KM12): -86%
- growth at 0.1 µM [13]: 100%
- growth at 1 µM (EKVX [14]): 81%
- GI50 (SK-MEL-28; read-out: GI50): 1560 nM
- CC50 (SK-MEL-28; [16]): 6.12 µM
- TGI (SK-MEL-28; read-out: TGI): 3.09 µM
- GI50 (SK-MEL-28; read-out: pGI50 (converted)): 1550 nM
- CC50 (SK-MEL-28; [17]): 6.17 µM
- TGI (SK-MEL-28; read-out: pTGI (converted)): 3.09 µM
- growth at 10 µM [15]: -68.8%

SMILES: Fc1ccc(-c2nc(Nc3ccc(-c4nc5ccccc5[nH]4)cc3)nc(N3CCOCC3)n2)cc1
- growth at 10 µM (Malme-3M): -65.7%
- GI50 (A498; read-out: GI50): 1520 nM
- CC50 (A498; [16]): 8.42 µM
- TGI (A498; read-out: TGI): 3.57 µM
- GI50 (A498; read-out: pGI50 (converted)): 1510 nM
- CC50 (A498; [17]): 8.51 µM
- TGI (A498; read-out: pTGI (converted)): 3.55 µM
- GI50 ([1]; read-out: GI50): 1920 nM
- LC50 ([1]; read-out: LC50): 9.23 µM
- TGI ([1]; read-out: TGI): 4.21 µM
- GI50 ([1]; read-out: pGI50 (converted)): 1910 nM
- LC50 ([1]; read-out: pLC50 (converted)): 9.33 µM
- TGI ([1]; read-out: pTGI (converted)): 4.17 µM
- growth at 10 µM (EKVX [2]): 3%
- growth at 0.01 µM (HT-29 [3]): 100%
- growth at 100 µM [4]: -14%
- GI50 (NCI-H23; read-out: GI50): 2570 nM
- CC50 (NCI-H23; [16]): > 100 µM
- TGI (NCI-H23; read-out: TGI): 9.9 µM
- GI50 (NCI-H23; read-out: pGI50 (converted)): 2570 nM
- CC50 (NCI-H23; [17]): > 100 µM
- TGI (NCI-H23; read-out: pTGI (converted)): 10 µM
- growth at 100 µM (NCI-H226): -50%
- growth at 1 µM [5]: 24%
- growth at 100 µM (CCRF-CEM): 13%
- GI50 (HT-29 [6]; read-out: GI50): 2230 nM
- CC50 (HT-29 [6]; [16]): > 100 µM
- TGI (HT-29 [6]; read-out: TGI): 5.39 µM
- GI50 (HT-29 [6]; read-out: pGI50 (converted)): 2240 nM
- CC50 (HT-29 [6]; [17]): > 100 µM
- TGI (HT-29 [6]; read-out: pTGI (converted)): 5.37 µM
- growth at 100 µM (HT-29 [7]): -43%
- growth at 10 µM (ACHN [8]): 3%
- growth at 100 µM (ACHN [9]): 3%
- growth at 0.1 µM (MCF7): 89%
- growth at 10 µM [10]: -19.9%
- growth at 1 µM (U-251): 70%
- growth at 100 µM [11]: -44%
- growth at 100 µM [12]: -58%
- growth at 100 µM (KM12): -37%
- growth at 0.1 µM [13]: 97%
- growth at 1 µM (EKVX [14]): 83%
- GI50 (SK-MEL-28; read-out: GI50): 1800 nM
- CC50 (SK-MEL-28; [16]): > 100 µM
- TGI (SK-MEL-28; read-out: TGI): 4.28 µM
- GI50 (SK-MEL-28; read-out: pGI50 (converted)): 1780 nM
- CC50 (SK-MEL-28; [17]): > 100 µM
- TGI (SK-MEL-28; read-out: pTGI (converted)): 4.27 µM
- growth at 10 µM [15]: -43.7%
